Source: paper PMC9418647 (European Journal of Drug Metabolism and Pharmacokinetics, 2022)

Tests used:
[1] = finerenone 20 mg; cited from earlier work
[2] = cited from earlier work
OATP1B1 = biological target: T1, OATP1B1 (Homo sapiens, UniProt Q9Y6L6); test: Uptake assay for OATP1B1 inhibition in HEK-OATP1B1 cells; format: in vitro ADME
T1 sequence (Q9Y6L6 1-691): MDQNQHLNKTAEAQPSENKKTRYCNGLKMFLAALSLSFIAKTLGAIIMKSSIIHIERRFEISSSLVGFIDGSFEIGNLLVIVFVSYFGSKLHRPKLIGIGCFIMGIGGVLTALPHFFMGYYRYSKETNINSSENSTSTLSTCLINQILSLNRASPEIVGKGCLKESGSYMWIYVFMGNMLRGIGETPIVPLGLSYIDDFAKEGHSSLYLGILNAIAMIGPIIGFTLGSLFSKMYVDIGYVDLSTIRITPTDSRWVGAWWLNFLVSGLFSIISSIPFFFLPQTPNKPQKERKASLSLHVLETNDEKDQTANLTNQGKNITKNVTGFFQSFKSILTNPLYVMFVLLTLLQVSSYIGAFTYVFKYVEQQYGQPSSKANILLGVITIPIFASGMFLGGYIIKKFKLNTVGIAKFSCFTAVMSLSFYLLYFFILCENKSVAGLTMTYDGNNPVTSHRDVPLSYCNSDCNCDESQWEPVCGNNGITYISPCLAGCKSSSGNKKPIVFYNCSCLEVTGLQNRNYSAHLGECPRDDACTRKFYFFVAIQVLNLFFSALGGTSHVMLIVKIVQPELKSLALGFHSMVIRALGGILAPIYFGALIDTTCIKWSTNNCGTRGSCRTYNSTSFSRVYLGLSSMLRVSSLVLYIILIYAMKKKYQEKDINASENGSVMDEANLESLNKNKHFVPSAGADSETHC
How it was run: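 OATP1B1 uptake measured across a test-compound concentration range. IC50 reported as greater than the top concentration if inhibition stayed below 50%, and that concentration was then used in the calculation. AUC ratio estimated by the basic static model, assuming substrate clearance runs solely via the transporter.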

[3] = Clinical study: safety and tolerability; format: in vivo, human
How it was run: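 Healthy men given finerenone 40 mg once daily for 10 days, with rosuvastatin. Supine BP, HR and 12-lead ECG recorded after 15 min rest, pre-dose and up to 24 h post-dose. Haematology and chemistry including serum electrolytes taken pre-dose and at 24 and 48 h, except after separated dosing. Adverse events elicited with non-leading questions through follow-up.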

OATP1B3 = biological target: T2, OATP1B3 (Homo sapiens, UniProt Q9NPD5); test: Uptake assay for OATP1B3 inhibition in HEK-OATP1B3 cells; format: in vitro ADME
T2 sequence (Q9NPD5 1-702): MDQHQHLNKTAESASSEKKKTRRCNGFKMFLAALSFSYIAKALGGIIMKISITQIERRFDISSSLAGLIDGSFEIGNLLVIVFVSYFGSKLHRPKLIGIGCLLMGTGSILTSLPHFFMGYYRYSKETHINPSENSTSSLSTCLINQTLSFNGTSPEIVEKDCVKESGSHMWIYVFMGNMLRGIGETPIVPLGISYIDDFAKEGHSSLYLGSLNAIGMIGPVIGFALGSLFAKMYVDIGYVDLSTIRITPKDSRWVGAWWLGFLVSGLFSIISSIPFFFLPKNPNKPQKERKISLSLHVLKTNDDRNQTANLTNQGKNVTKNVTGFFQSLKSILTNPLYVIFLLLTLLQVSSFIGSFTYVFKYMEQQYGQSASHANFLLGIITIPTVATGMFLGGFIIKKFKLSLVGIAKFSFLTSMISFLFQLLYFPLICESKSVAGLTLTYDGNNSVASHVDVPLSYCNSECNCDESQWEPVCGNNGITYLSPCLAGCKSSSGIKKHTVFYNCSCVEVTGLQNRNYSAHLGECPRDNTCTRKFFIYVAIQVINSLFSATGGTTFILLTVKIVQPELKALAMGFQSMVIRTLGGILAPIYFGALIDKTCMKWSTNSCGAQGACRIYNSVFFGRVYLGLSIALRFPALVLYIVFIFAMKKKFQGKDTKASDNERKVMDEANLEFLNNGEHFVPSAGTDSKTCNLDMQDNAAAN
How it was run: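 Transporter-mediated transport measured across a test-compound concentration range. Where inhibition stayed below 50% at the top concentration, IC50 was reported as greater than the highest tested concentration.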

[4] = cited from earlier work; remark: listed apart in the source

For CCOc1ncc(C)c2c1[C@H](c1ccc(C#N)cc1OC)C(C(N)=O)=C(C)N2 [Finerenone, finerenone], the “effect on repaglinide (CYP2C8 and OATP substrate)” value [1] is listed as “no effect”, the absolute bioavailability [2] is listed as 43.5% and the “administered dose excreted in feces” value [2] is listed as “approximately 20%”. The “administered dose excreted in urine” value [2] was “About 80%”, the “dose excreted unchanged in feces” value [2] was less than 0.2% and the “dose excreted unchanged in urine” value [2] was less than 1%. The “share of metabolic clearance by CYP3A4” value ([2]; remainder attributable to CYP2C8) was “about 90%”, the IC50 (OATP1B1) was 3.2 µM and the “predicted AUC ratio (AUCR), inhibition of OATP1B1” value (OATP1B1; basic model R = 1 + [I]inlet,max,u (or Cmax,u)/IC50) was 1.182. For the same molecule, the “changes in potassium levels” value ([3]; finerenone 40 mg) was “no relevant changes in potassium levels”, the “serious or severe adverse events” value ([3]; finerenone 40 mg alone or with rosuvastatin) was “no serious or severe AEs” and the tolerability ([3]; repeated doses of finerenone 40 mg once daily, healthy male volunteers) was “well tolerated”. For the same molecule, the IC50 (OATP1B3) was greater than 10 µM.

For CC(C)c1nc(N(C)S(C)(=O)=O)nc(-c2ccc(F)cc2)c1/C=C/[C@@H](O)C[C@@H](O)CC(=O)O [Rosuvastatin, rosuvastatin], the “Tmax (expected)” value [4] is given as “approximately 5 h”.

In the case of CC1=NN(c2ccc(C)c(C)c2)C(=O)/C1=N\Nc1cccc(-c2cccc(C(=O)O)c2)c1O [eltrombopag], the “rosuvastatin AUC ratio” value [4] is listed as 1.55 and the “rosuvastatin Cmax ratio” value [4] is listed as 2.03.

In the case of Cc1ccc(C)c(OCCCC(C)(C)C(=O)O)c1 [gemfibrozil], the “increase of rosuvastatin AUC” value [4] is given as 1.88 fold and the “increase of rosuvastatin Cmax” value [4] is given as 2.21 fold.

In the case of CO[C@H]1/C=C/O[C@@]2(C)Oc3c(C)c(O)c4c(O)c(c(/C=N/N5CCN(C)CC5)c(O)c4c3C2=O)NC(=O)/C(C)=C\C=C\[C@H](C)[C@H](O)[C@@H](C)[C@@H](O)[C@@H](C)[C@H](OC(C)=O)[C@@H]1C [rifampicin], the “CP-I AUC ratio” value [4] is given as 4.0, the “CP-III AUC ratio” value [4] is given as 3.3 and the “rosuvastatin AUC ratio” value [4] is given as 5.0.
